# Screening data deposited in PubChem by several laboratories.
# This is a sample that favours compounds with a hit; in the whole collection about 2.6% have one here.
# NSD2 HMT inh = blocks human histone methyltransferase NSD2; NSD2 peptide methylation, AlphaScreen, 120 min; O96028; inhibition, % at 12.5 µM; 310,000 compounds, 0.54% hits; in the data active = inhibition above about 50%
# UCH37 DUB inh = inhibitors of human deubiquitinating enzyme UCH37; AID 588478; Q9Y5K5; purified proteasome/UCH37, Ub-AMC cleavage fluorescence; inhibition, % (concentration not given with the values); 330,000 compounds, 0.33% hits;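 active = mean inhibition over replicate wells above about 20%, limit read from the data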;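 also: 0% = compound-free wells with enzyme and 100% = wells lacking proteasome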
#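 Reagent: Ub-AMC substrate; assay system: Proteasome-associated human UCH37 deubiquitinase; controls: no-proteasome and no-compound wells; read-out: % inhibition of Ub-AMC cleavage fluorescence; timing: 30 min preincubation with enzyme, 25 min cleavage at room temperature; signal: AMC fluorescence from Ub-AMC cleavage, excitation 355 nm, emission 460 nm; buffer or medium: Tris-HCl pH 7.4 plus ovalbumin, ATP-MgCl2, DTT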
# CASP6 VEID inh = caspase-6 (human) enzyme inhibition | P55212 | purified caspase-6, Z-VEID-R110 cleavage fluorescence | inhibition, % at 12.5 µM | 350,000 compounds, 0.53% hits;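 active = mean inhibition across replicates at least about 35%, with every replicate also reaching that limit, limit read from the data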;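 also: 0% = median of neutral control wells and 100% = no fluorescence left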
# FGF22 binding = binders of recombinant human FGF22 by thermal shift; AID 651658; activity (Tm shift, normalised), % at 9.99 µM; 340,000 compounds, 1.5% hits; SYPRO orange fluorescence; percent of sucrose octasulfate shift, DMSO zero;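 active = mean Tm shift, scaled 0 neutral to 100 positive control, at about 1.3% or above, every replicate too, limit read from the data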
# Target sequence (Q9HCT0 whole entry, looked up): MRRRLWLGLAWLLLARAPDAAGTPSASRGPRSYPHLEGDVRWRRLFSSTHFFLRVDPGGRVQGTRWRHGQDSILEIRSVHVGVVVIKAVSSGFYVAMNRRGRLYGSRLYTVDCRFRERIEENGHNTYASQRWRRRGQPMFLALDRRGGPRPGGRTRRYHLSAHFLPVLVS
# SIRT5 block = blocks human SIRT5 desuccinylation of peptide; AID 652115; Purified SirT5, succinyl-peptide AMC, trypsin-coupled fluorescence; 330,000 compounds, 1.1% hits; inhibition, % at 15 µM; Q9NXA8; in the data active = inhibition above about 15%
# Target sequence (Q9NXA8 whole entry, looked up): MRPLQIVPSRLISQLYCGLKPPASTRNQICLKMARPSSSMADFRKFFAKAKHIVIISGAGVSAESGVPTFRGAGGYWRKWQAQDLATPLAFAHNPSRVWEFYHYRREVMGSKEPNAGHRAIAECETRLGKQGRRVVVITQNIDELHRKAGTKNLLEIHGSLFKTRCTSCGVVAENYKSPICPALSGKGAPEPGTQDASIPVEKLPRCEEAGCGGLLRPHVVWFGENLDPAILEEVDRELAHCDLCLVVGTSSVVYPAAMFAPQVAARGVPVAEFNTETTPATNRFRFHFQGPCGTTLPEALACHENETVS
# * = called active by the depositor; x = no result given.
SMILES,NSD2 HMT inh,UCH37 DUB inh,CASP6 VEID inh,FGF22 binding,SIRT5 block
C=CC[C@@H](CC(=O)N[C@H](CO)Cc1ccccc1)C(=O)N[C@@H](C)COC(=O)[C@@H](CC=C)Cc1ccc(F)cc1,x,1,1,0,x
Cn1c(=O)[nH]c(=O)c2c1nc(N/N=C/c1cccnc1)n2Cc1ccc(Cl)cc1,0,x,0,0,-2
C[C@H]1CN([C@@H](C)CO)C(=O)c2ccccc2-c2ccccc2CO[C@@H]1CN(C)Cc1ccc(Cl)c(Cl)c1,x,x,4,-1,19*
C=CC#CC[N+]1(CC#Cc2ccccc2)CCOCC1,x,29*,-29,0,0
CC(=O)Nc1ccc(NC(=O)c2sc3nc4n(c(=O)c3c2C)CCCCC4)cc1,0,6,1,43,17*
CC(C)c1cn(CC[C@H]2CC[C@@H](NC(=O)Nc3cc(Cl)cc(Cl)c3)[C@H](CO)O2)nn1,x,x,2,x,1
C[C@H](CO)N1C[C@H](C)[C@H](CN(C)S(C)(=O)=O)Oc2ccc(NS(=O)(=O)c3ccccc3)cc2C1=O,x,x,1,1,4
O=C(/C=C1\OCc2cc(OCc3ccccc3)ccc21)OCc1ccccc1,x,x,2,0,-2
CC1CCCC(C)N1C(=O)COC(=O)c1ccc(S(=O)(=O)N(C)c2ccccc2)cc1 (stereo not drawn),0,0,-1,0,x
O=C1CNC(=O)/C(=C\c2ccc(F)cc2)N1,12,1,x,0,-3
CC(=O)Nc1cccc(-c2ccnc3c2CC(C)(C(=O)Nc2cccc(C(F)(F)F)c2)O3)c1 (stereo not drawn),0,x,3,0,3
O=C(C[C@H]1CC[C@@H]2[C@H](COC[C@@H](O)CN2Cc2ccc(F)cc2)O1)NCc1ccccc1Cl,x,x,1,1,-4
C[C@@H]1CCCCO[C@H](CN(C)C(=O)Nc2ccc(F)cc2)[C@H](C)CN([C@@H](C)CO)C(=O)c2cc(NS(=O)(=O)c3ccc(F)cc3)ccc2O1,x,x,x,0,x
CCn1nnnc1NCc1ccc(OCc2ccc(F)cc2Cl)c(OC)c1,-3,6,0,43*,2
COc1ccc(N2CCN(C(=O)CCc3cc(OC)c(OC)c(OC)c3)CC2)cc1,1,4,-3,0,-8
CC(C)CC#Cc1ccc2c(c1)O[C@H](CN(C)C(=O)Cc1ccccc1)[C@H](C)CN([C@@H](C)CO)S2(=O)=O,x,x,-1,0,2
CC(C)NS(=O)(=O)c1ccc(OCC(=O)Nc2ccc3c(c2)OCO3)cc1,-5,0,1,0,-4
CCOC(=O)C1(Cc2ccccc2)CCN(Cc2ccc(C)cc2)CC1,1,x,x,x,x
N#CC(c1ccccc1)N(CCCCl)C(=O)c1ccccc1 (stereo not drawn),-4,21*,-4,43*,-3
CCNc1nc(C(=O)O)nc(N2CCOCC2)n1,x,-1,12,43*,6
S=c1[nH]nc(-c2ccccn2)n1N=Cc1ccc(Cl)c(Cl)c1,x,3,x,x,x
COC(=O)c1cc(S(=O)(=O)Nc2cccc(OC)c2)cn1C,x,8,6,0,x
CCC1=NN(C(=O)c2ccc(Cl)cc2)C(O)(c2ccc(C)cc2)C1 (stereo not drawn),2,4,48*,0,3
COc1cc(C(=O)NNC(=O)C2CCC2)cc(OC)c1OC,26,0,3,0,25*
Cc1c(NS(=O)(=O)c2cc(C(=O)NCCN(C)C)ccc2Cl)c(=O)n(-c2ccccc2)n1C,-1,0,42*,0,-2
SMILES,NSD2 HMT inh,UCH37 DUB inh,CASP6 VEID inh,FGF22 binding,SIRT5 block
Cc1noc(C)c1NC(=O)N[C@H]1CC[C@@H](CC(=O)N2CCN(C)CC2)O[C@H]1CO,x,x,-1,0,3
O=C(Cc1ccccn1)NCC[C@H]1CC[C@@H](NC(=O)c2ccccc2F)[C@@H](CO)O1,x,x,0,1,1
CNC(=O)C1CC(=O)N(c2ccc(OCC(=O)NCc3ccccc3)cc2)C1 (stereo not drawn),3,2,-1,0,25*
O=C(c1cnccn1)N1C[C@H]2[C@@H](c3ccccc31)[C@@H](CO)N2Cc1ccc2c(c1)OCO2,x,x,2,-1,11
Cc1c(C#N)c(O)n(CCO)c(=O)c1N=Nc1ccc(S(N)(=O)=O)cc1,-1,21*,9,0,4
Oc1ccc(Cl)cc1CNc1cccc2cccnc12,3,8,84*,-1,3
Cn1c(=O)c2c(-c3ccccc3)n(-c3cccc(O)c3)cc2n(C)c1=O,x,x,5,41,39*
COc1ccc(/C=C2\SC(=O)NC2=S)cc1OC,7,16,45*,0,1
CCN1[C@@H]2Cn3c(ccc(C4=CCCC4)c3=O)[C@H]1[C@@H](C(=O)N[C@H](C)c1ccccc1)[C@@H]2CO,x,x,-2,0,-2
CN1CCN(C(=O)C[C@@H]2CC[C@@H]3[C@@H](COc4ccc(NC(=O)C5CCC5)cc4C(=O)N3C)O2)CC1,x,x,-1,0,0
Clc1nccc(N2CCN(c3ccccc3Cl)CC2)n1,-1,2,-1,0,18*
O=C(C[C@H]1C[C@@H]2c3cc(NC(=O)Nc4ccccc4F)ccc3O[C@@H]2[C@H](CO)O1)NCc1ccncc1,x,x,-1,0,1
C=C(C)C(=O)N1CC2(CC(c3cccc(NC(=O)CCCCC)c3)=NO2)C[C@H]1C(N)=O (stereo partly drawn),x,1,8,0,23*
Nn1c(COc2ccccc2F)nnc1SCC(=O)NC1CCCC1,-2,1,-4,0,2
O=C(C[C@H]1C=C[C@@H](NC(=O)c2ccncc2)[C@@H](CO)O1)NCCc1ccncc1,x,x,0,0,0
CC(C)(C)c1ccc(C(=O)NCCC(=O)NCc2ccc(F)cc2)cc1,0,x,-2,0,15*
COC(=O)c1sc2cc([N+](=O)[O-])cc(SCC(C)C)c2c1N,2,1,-1,44*,2
Cc1ccc(C)c(S(=O)(=O)Nc2ccc3oc(C)c(C(=O)O)c3c2)c1,49,1,69*,0,8
Cc1cc(C)n(-c2nnc(C)n2/N=C/c2ccc(O)cc2)n1,-1,x,1,0,18*
O=C(NC(=S)Nc1nc(-c2ccccc2)cs1)c1cncc(Br)c1,x,7,-1,0,1
Cc1cc(C(=O)CCl)c(C)n1Cc1ccco1,18,3,2,43*,-2
COc1ccc(-c2[nH]ncc2CN(CCO)CC23CC4CC(CC(C4)C2)C3)c(OC)c1,5,5,-6,0,24*
O=C(CN1C(=O)NC2(CCCCC2)C1=O)Nc1cccc(S(=O)(=O)N2CCOCC2)c1,-2,0,1,0,-1
Fc1ccc(NC(=S)NN=Cc2ccccc2Cl)cc1,-5,5,-1,43*,x
O=[N+]([O-])c1ccc(Oc2ccc(/C=N/O)cc2)nc1,-1,x,1,43*,1
